This is a sample that favours compounds with a hit; in the whole collection about 9.3% have one here.
Ecoli WT expand – growth inhibitors of wild-type E. coli, primary screen, strain BW25113, expanded library, OD600 | OD600 absorbance | growth inhibition, % at 100 µM | actives 0.15% (n = 98,000) | AID 710, 2007;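 active means growth inhibition above about 50% at one test dose, limit read from the data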;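 further: growth measured after 20 h incubation at 37 °C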
PostGolgi ctrl – growth inhibition of yeast control strain, primary screen, counter-screen for post-Golgi transport modulator project. inhibition, % at 10 µM. actives 5% (n = 98,000). efflux-deficient yeast background strain, growth absorbance A615, 16 h
PostGolgi yeast – phenotypic screen on post-Golgi transport, primary screen; inhibition, % at 10 µM; actives 0.9% (n = 98,000); post-Golgi transport phenotypic cell assay;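 further: yeast cells grown in 1536-well plates; yeast grown about 18 h at 30C before absorbance read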
D1 mod – D1 CRE-luciferase signal change, two-sided – cell-based, HEK293 D1, dopamine EC30, D1 allosteric modulator project, primary screen; B-score at 10 µM; dopamine EC30 potentiation; actives deviate in either direction; AID 641, 2007; actives 5.9% (n = 58,000);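 active means luminescence count or its row- and column-corrected plate score outside the 99.7% band of the plate's sample wells, on either side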
DAT uptake mod – changed hDAT dopamine uptake under cocaine IC80, either direction, primary screen, cocaine antagonist project, cell-based, LLC-PK1 hDAT, [14C]-dopamine uptake, MLSMR | Sodium-dependent dopamine transporter (Homo sapiens), Q01959 | B-score at 10 µM | actives 1.3% (n = 110,000) | LLC-PK1 hDAT cells, [14C]-dopamine uptake with cocaine IC80; actives deviate in either direction;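 active means Z score or B-score, a plate-position-corrected score, falls beyond the plate's 99.7% confidence bounds, in either direction; inactive means both scores lie inside the 99.7% bounds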;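 further: scored against the spread of the other compound wells on the same plate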
Target sequence (Q01959 whole entry, looked up): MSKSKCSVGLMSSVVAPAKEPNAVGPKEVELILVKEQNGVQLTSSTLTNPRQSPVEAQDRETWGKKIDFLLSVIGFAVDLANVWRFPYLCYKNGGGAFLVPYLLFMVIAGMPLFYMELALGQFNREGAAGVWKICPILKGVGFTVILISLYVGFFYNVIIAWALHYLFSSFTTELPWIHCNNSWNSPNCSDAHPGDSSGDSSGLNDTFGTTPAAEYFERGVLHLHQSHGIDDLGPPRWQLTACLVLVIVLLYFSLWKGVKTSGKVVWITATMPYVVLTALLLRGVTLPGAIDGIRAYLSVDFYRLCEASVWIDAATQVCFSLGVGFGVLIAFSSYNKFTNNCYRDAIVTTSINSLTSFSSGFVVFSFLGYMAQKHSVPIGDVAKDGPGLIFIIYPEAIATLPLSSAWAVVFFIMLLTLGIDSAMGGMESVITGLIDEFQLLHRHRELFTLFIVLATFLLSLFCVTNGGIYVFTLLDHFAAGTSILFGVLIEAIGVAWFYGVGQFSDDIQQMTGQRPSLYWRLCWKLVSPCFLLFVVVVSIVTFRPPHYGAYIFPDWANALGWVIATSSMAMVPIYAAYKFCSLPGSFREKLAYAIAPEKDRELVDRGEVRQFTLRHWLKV
tolC growth inh – growth inhibitors of E. coli tolC mutant, primary screen, strain BW25113 ΔtolC::kan, 384-well. actives 2.2% (n = 65,000). AID 573, 2007. OD615. growth inhibition, % at 10 µM (by protocol);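 active means growth inhibition at or above a cutoff equal to the mean over every tested compound plus 3 SD, cut at about 60% in these data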;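 further: growth measured after 20 h incubation at 37 °C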
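Assay system: tolC-deleted E. coli BW25113. Medium: kanamycin-containing LB broth (50 µg/mL). Dosing: 10 µM final, single dose. Timing: bacterial growth with compound for 20 h at 37 °C. Detection: A615 absorbance measurement. Read-out basis: growth inhibition in percent.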
* marks the source's active call; other numbers are inactive results; / = not tested or not shown. Unless noted, no stated cut-off is given here; in the data, active means inhibition above about 30%; inactive means the rest.

SMILES	Ecoli WT expand	PostGolgi ctrl	PostGolgi yeast	D1 mod	DAT uptake mod	tolC growth inh
CCN(CC)c1nc2ccccc2nc1C(C#N)C(=O)NCCc1ccccc1 (stereo not drawn)	-9	33*	2	0.019	-0.5	-7
CCCc1nn(-c2cc(Cl)ccc2OC)c2c1C(=O)CCC2	6	4	-1	/	-0.11	/
O=C(Nc1ccc(Br)cn1)C1CCCN1S(=O)(=O)c1ccccc1 (stereo not drawn)	0	3	-17	/	2.2	/
NC(=O)CSc1nnc(C2CC2)n1-c1ccccc1	1	0	17	/	-9.3*	/
CC1(C)CC(=O)C2=C(C1)OC(N)=C(C#N)C2C1CC=CCC1 (stereo not drawn)	-13	8	-8	3.8	-0.05	-7
COc1cccc(C(=O)N(Cc2cc3cc(C)ccc3[nH]c2=O)CC2CCCO2)c1 (stereo not drawn)	-2	7	-2	0.39	3*	18
COc1ccc(N(CC(=O)NCc2cccnc2)S(=O)(=O)c2c(C)nn(C)c2C)cc1	0	37*	-4	0.25	1.5	-18
CCOC(=O)C1CCN(C(=O)Cc2cccs2)CC1	4	36*	-4	0.12	-0.77	-9
COc1ccc2nc(N3CCC(O)CC3)c(C#N)cc2c1	3	11	-2	1.3	-0.17	11
COc1ccc2c(c1)c(=O)oc1cc(OCC(=O)N3CCCC(C)C3)ccc12 (stereo not drawn)	-4	59*	5	0.58	-2.5*	24
CN1CCN(c2ccc(NC(=O)c3ccccc3Br)cc2)CC1	-1	21	-2	-4.6*	0.59	-4
O=[N+]([O-])c1ccc(N2CCN(S(=O)(=O)c3ccc(Cl)cc3)CC2)cc1NCc1cccnc1	-9	11	71*	/	0.18	/
CC(=O)Nc1ccc(-c2nc3c(C)cccc3[nH]2)cc1	-8	6	6	-1.2	-8.1*	-4
Fc1ccc(Sc2cc(Cl)c(-c3ccccc3)nn2)cc1	-8	39*	-3	/	0.6	/
Cc1cccc(N(CC(=O)NC2CCCCC2)C(=O)CCCC(=O)Nc2ccccn2)c1	/	/	/	/	2.2*	/
Cc1ccc(-n2c(SCC(=O)NCC3CCCO3)nc3n[nH]c(C)c3c2=N)cc1Cl (stereo not drawn)	-7	-1	3	-0.79	1.1	-11
CC1(C)Oc2ccc3ccc(=O)oc3c2/C(=C/Nc2ccccn2)C1=O	-6	8	-6	-3.6*	0.27	-10
Cc1ccc(-n2c(SCC(N)=O)nnc2-c2ccc(S(=O)(=O)N3CCCCC3)cc2)c(C)c1	-1	10	4	/	-0.42	/
O=C(CCCCn1c(=O)c2ccccc2n(Cc2ccc(F)cc2Cl)c1=O)NCc1ccco1	-3	14	3	14*	0.067	24
Cc1ccc(Cl)cc1N1CCN(C(=O)CCC(=O)O)CC1	2	3	3	0.0025	-3*	-1
COc1cc(/C=C(\C#N)c2nc3c(s2)CCCC3)ccc1O	-2	56*	5	/	-0.42	/
CC1CCN(c2nc3ccccc3nc2C(C#N)S(=O)(=O)c2ccccc2)CC1 (stereo not drawn)	/	/	/	/	/	76*
CC(C)(C)NC(=O)NC(=O)CN1CCN(c2ncc(C(F)(F)F)cc2Cl)CC1	1	32*	-3	/	0.9	/
CCOC(=O)c1nc(NCc2cccnc2)c2ccccc2n1	4	2	-3	2.7*	-0.45	-9
Cc1cc2c(s1)CCCCC(=O)N2	4	2	4	-0.17	-0.69	-14
SMILES	Ecoli WT expand	PostGolgi ctrl	PostGolgi yeast	D1 mod	DAT uptake mod	tolC growth inh
Cc1csc(SCC(=O)c2c(N)n(C)c(=O)n(C)c2=O)n1	-12	18	-3	/	/	/
Nc1ccccc1-c1nc2ccccc2[nH]1	12	19	-1	-0.73	1.6	12
COc1ccccc1Nc1nc(N2CCOCC2)nc(N2CCOCC2)n1	/	/	/	/	0.0053	/
CCCN1CCCc2cc(CN)ccc21	12	5	5	0.014	-2.4*	-8
O=C(OCC(=O)N1CCCC1)c1cccs1	1	3	-2	0.65	-0.63	-20
Cc1nn(-c2ccccc2)c2sc(C(=O)OCC(=O)N3CCCCC3)cc12	/	/	/	0.93	-0.12	-2
c1ccc(-c2cn3c4c(sc3n2)CCCC4)cc1	2	13	-5	-9.9*	0.72	26
CCOC(=O)C1CCN(CC(O)COc2ccc(C(C)=O)cc2)CC1 (stereo not drawn)	8	-1	0	-0.3	-0.078	-6
CCN(CC)c1ccc(-c2nc3cnccc3n2C)cc1	7	0	38*	-0.8	2.2	-6
Nc1ccc2nc(-c3ccccc3)sc2c1	7	2	3	/	-0.093	/
COc1ccc(N(CC(=O)Nc2cccc(OC)c2)S(=O)(=O)c2c(C)nn(C)c2C)cc1	1	5	-4	/	0.011	-15
O=C1OC(c2ccccc2)=N/C1=C\N1CCCCC1	2	13	3	/	1.4	/
Cc1ccccc1C(=O)c1cccn1CC(=O)NCCN1CCN(c2cccc(C)c2C)CC1	-2	13	1	/	1.7	/
O=C(c1ccco1)n1nc(-c2ccccc2)nc1NCc1ccco1	-4	9	16	0.65	-0.47	-1
O=C(c1sc2ccccc2c1Cl)N1CCN(c2ccc(F)cc2)CC1	-21	45*	7	/	-0.39	/
CN1CCN(C2OC(=O)c3ccccc32)CC1 (stereo not drawn)	3	10	-2	/	0.17	/
Cc1ccc(NC(=O)CS(=O)CC(=O)N(c2ccc(C)cc2)C(C)C(=O)NC2CCCCC2)cc1 (stereo not drawn)	/	/	/	/	2	/
CC(C)Cn1c(-c2ccc(Cl)cc2)cnc1SCC(=O)N1CCOCC1	10	22	-2	0.61	-0.42	51
c1ccc2c(c1)[nH]c1c(N3CCCC3)ncnc12	32	11	13	-0.97	-1.8	45
CCOC(=O)c1[nH]c2ccc(OC)cc2c1NC(C)=O	-2	7	-12	-0.25	-1.2	1
COc1ccc(-c2nc(-c3ccccc3)nc(N3CCN(C)CC3)c2C#N)cc1	-5	33*	-3	/	0.07	/
